Results taken from ChEMBL document CHEMBL4007438, “Discovery of Competitive and Noncompetitive Ligands of the Organic Cation Transporter 1 (OCT1; SLC22A1)” (J Med Chem, 2017).

Legend:
[1] = biological target: T1, Solute carrier family 22 member 1 (Homo sapiens, UniProt O15245); test: (§1) Inhibition of human OCT1 expressed in HEK293 cells assessed as decrease in uptake of ASP+ after 2 mins by fluorescence assay; format: cell-based
T1 sequence (O15245 whole entry): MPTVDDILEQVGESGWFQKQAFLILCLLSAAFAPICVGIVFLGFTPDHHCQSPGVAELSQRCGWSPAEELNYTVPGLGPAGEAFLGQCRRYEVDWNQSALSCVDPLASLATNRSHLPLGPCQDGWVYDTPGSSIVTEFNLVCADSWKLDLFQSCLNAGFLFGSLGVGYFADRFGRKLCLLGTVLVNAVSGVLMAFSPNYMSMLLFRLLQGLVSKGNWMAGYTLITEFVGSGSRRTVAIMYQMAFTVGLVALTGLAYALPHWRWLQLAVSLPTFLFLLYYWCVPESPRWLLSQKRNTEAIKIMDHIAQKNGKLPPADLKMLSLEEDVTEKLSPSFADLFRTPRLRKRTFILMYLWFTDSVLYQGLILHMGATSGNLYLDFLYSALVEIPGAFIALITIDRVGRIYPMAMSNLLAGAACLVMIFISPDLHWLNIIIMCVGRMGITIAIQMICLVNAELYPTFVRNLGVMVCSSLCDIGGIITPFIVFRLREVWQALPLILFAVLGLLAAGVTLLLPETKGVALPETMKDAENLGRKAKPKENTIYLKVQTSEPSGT
Summary of the method: (§2)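 Human OCT1-overexpressing HEK-293 cells (48 h growth, ~90% confluent) were incubated 2 min at 37°C in HBSS with 2 µM ASP+ and serially diluted inhibitor. IC50 was obtained by curve fitting.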

[2] = biological target: T1, Solute carrier family 22 member 1; test: Competitive inhibition of human OCT1 expressed in HEK293 cells assessed as decrease in uptake of ASP+ after 2 mins by Lineweaver-Burk plot analysis; format: cell-based; conditions: hek293, 2 min
Summary of the method: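 HEK-293 cells stably overexpressing human OCT1 (kept in DMEM, 10% FBS, 75 µg/ml hygromycin B) were grown 48 h to ~90% confluence. They were exposed for 2 min at 37°C to HBSS with serial dilutions of ASP+ plus inhibitor at 4 fixed concentrations. Fluorescence was read at ex 485/em 585 nm. Reciprocal uptake at each inhibitor level was fitted by linear regression.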

[3] = biological target: T2, OCT1 (SLC22A1) (Homo sapiens, UniProt O15245); test: as §1; format: cell-based; conditions: human, HEK293 cells that express human OCT1, probe ASP+; summary of the method: as §2
T2 sequence (O15245 whole entry): T1 sequence (O15245 whole entry)

[4] = biological target: T1, Solute carrier family 22 member 1; test: Inhibition of human OCT1 expressed in HEK293 cells assessed as decrease in uptake of YM155 after 1 min
[5] = biological target: T1, Solute carrier family 22 member 1; test: Competitive inhibition of human OCT1 expressed in HEK293 cells assessed as decrease in uptake of ASP+ after 2 mins by Lineweaver-Burk plot analysis; conditions: hek293, 2 min
[6] = biological target: T1, Solute carrier family 22 member 1; test: Ratio of Kii for human OCT1-ASP+-inhibitor complex to Kis for human OCT1-inhibitor complex by Lineweaver-Burk plot analysis

c1ccc(CC2NCCc3ccccc32)cc1 (centres undefined)
IC50 [1]: 82.1 µM | inhibition (INH) [2]: Active

COc1cc2nc(N(C)CCCNC(=O)C3CCCO3)nc(N)c2cc1OC (centres undefined) [ALFUZOSIN]
IC50 [1]: 14.9 µM

Oc1c(Cl)cc(Cl)cc1Sc1cc(Cl)cc(Cl)c1O [BITHIONOL]
IC50 [1]: 2.23 µM

CCN(CC)CCNC(C(=O)OCCC(C)C)c1ccccc1 (centres undefined) [CAMYLOFIN]
IC50 [1]: 9.12 µM

CCN(CC)CCOCCOC(=O)C1(c2ccccc2)CCCC1 [CARBETAPENTANE]
IC50 [1]: 1.55 to 1.6 µM

COc1ccccc1OCCNCC(O)COc1cccc2[nH]c3ccccc3c12 (centres undefined) [CARVEDILOL]
IC50 [1]: 3.4 to 3.43 µM

CN/C(=N/CCSCc1nc[nH]c1C)NC#N [CIMETIDINE]
inhibition at 2 min [3]: 4.13% | IC50 [4]: 149 µM

Clc1cccc(Cl)c1N=C1NCCN1 [CLONIDINE]
IC50 [1]: 19 µM

Clc1ccc(C(OCCN2CCCCC2)c2ccccc2)cc1 (centres undefined) [CLOPERASTINE]
IC50 [1]: 14.9 µM

Cc1cc(C(C#N)c2ccc(Cl)cc2)c(Cl)cc1NC(=O)c1cc(I)cc(I)c1O (centres undefined) [CLOSANTEL]
IC50 [1]: 3 µM

Clc1ccccc1C(c1ccccc1)(c1ccccc1)n1ccnc1 [CLOTRIMAZOLE]
IC50 [1]: 12 µM

CNCCCN1c2ccccc2CCc2ccccc21 [DESIPRAMINE]
IC50 [1]: 9.18 µM

COc1ccc2c(c1)[C@]13CCCC[C@@H]1[C@H](C2)N(C)CC3 [DEXTROMETHORPHAN]
IC50 [1]: 10.5 µM

Oc1ccc(Cl)cc1Cc1cc(Cl)ccc1O [DICHLOROPHEN]
IC50 [1]: 8.41 µM

CC(CCc1ccc(O)cc1)NCCc1ccc(O)c(O)c1 (centres undefined) [DOBUTAMINE]
IC50 [1]: 4.17 µM

CN(C)CCC=C1c2ccccc2COc2ccccc21 [DOXEPIN]
IC50 [1]: 11.2 µM

CCN(CC)C(C)CN1c2ccccc2Sc2ccccc21 (centres undefined) [ETHOPROPAZINE]
IC50 [1]: 20.5 µM | inhibition (INH) [2]: Active | inhibition (INH) [5]: Active

COC1=CC(=O)C[C@@H](C)[C@]12Oc1c(Cl)c(OC)cc(OC)c1C2=O [GRISEOFULVIN]
IC50 [1]: 7.3 µM

N=C(N)N/N=C/c1c(Cl)cccc1Cl [GUANABENZ]
IC50 [1]: 4.85 µM

CN(C)CCCN1c2ccccc2CCc2ccccc21 [IMIPRAMINE]
IC50 [1]: 7.95 µM

CC(=O)N1CCN(c2ccc(OCC3COC(Cn4ccnc4)(c4ccc(Cl)cc4Cl)O3)cc2)CC1 (centres undefined) [KETOCONAZOLE]
IC50 [1]: 2.6 µM

CCCNCC(O)COc1ccccc1C(=O)CCc1ccccc1 (centres undefined) [PROPAFENONE]
IC50 [1]: 15.5 µM

CCc1nc(N)nc(N)c1-c1ccc(Cl)cc1 [PYRIMETHAMINE]
IC50 [1]: 13.6 µM

CCN(CC)CCNC(=O)c1c(C)[nH]c(/C=C2\C(=O)Nc3ccc(F)cc32)c1C [SUNITINIB]
IC50 [1]: 6.1 µM

Nc1c2c(nc3ccccc13)CCCC2 [TACRINE]
IC50 [1]: 21.7 µM | inhibition (INH) [2]: Active | inhibition (INH) [5]: Active

Cc1ncc(C[n+]2csc(CCO)c2C)c(N)n1 [THIAMINE ION]
inhibition at 2 min [3]: -1.5% | IC50 [1]: 4350 µM | Ratio [6]: 95.6
